# Source: ChEMBL document CHEMBL4028870, “Controlling Plasma Stability of Hydroxamic Acids: A MedChem Toolbox” (J Med Chem, 2017)
# Tests used:
# [1] = Half life in human plasma at 10 uM up to 360 mins by LC-MS/MS analysis; format: ADME, cell-free
# Procedure, shortened: (§1)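 Plasma incubated in duplicate at 37 °C with 10 µM test compound (1% methanol; from 1 mM methanol stock). Samples taken at 0, 15, 30, 60, 120, 240 and 360 min and quenched with 9 volumes of ice-cold methanol containing 500 nM internal standard, then centrifuged. Analyte/IS area ratios were quantified by LC-MS/MS as % remaining versus T0. t1/2 = −0.693/k, with k from the slope of log % remaining versus time.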
# [2] = Half life in rat plasma at 10 uM up to 360 mins by LC-MS/MS analysis; format: ADME, cell-free; procedure, shortened: as §1
# [3] = system: Plasma; test: Stability in rat plasma at 10 uM up to 360 mins in presence of EDTA by LC-MS/MS analysis; format: ADME, cell-free; conditions: 6 h
# Procedure, shortened: (§2)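 Rat plasma incubated in duplicate at 37 °C with 10 µM test compound (1% methanol), plus either 1 mM DTNB (11) or 0.5 mM EDTA (12). Duplicate controls used methanol in place of the inhibitor. Samples taken from 0 to 360 min and quenched with 9 volumes of cold methanol containing internal standard. Remaining compound measured by LC-MS/MS relative to T0.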
# [4] = biological target: T1, Liver carboxylesterase 1 (Mus musculus, UniProt Q8VCC2); test: Drug metabolism assessed as mouse CES1-mediated compound hydrolysis after 6 hrs; format: ADME
# T1 sequence (Q8VCC2 whole entry): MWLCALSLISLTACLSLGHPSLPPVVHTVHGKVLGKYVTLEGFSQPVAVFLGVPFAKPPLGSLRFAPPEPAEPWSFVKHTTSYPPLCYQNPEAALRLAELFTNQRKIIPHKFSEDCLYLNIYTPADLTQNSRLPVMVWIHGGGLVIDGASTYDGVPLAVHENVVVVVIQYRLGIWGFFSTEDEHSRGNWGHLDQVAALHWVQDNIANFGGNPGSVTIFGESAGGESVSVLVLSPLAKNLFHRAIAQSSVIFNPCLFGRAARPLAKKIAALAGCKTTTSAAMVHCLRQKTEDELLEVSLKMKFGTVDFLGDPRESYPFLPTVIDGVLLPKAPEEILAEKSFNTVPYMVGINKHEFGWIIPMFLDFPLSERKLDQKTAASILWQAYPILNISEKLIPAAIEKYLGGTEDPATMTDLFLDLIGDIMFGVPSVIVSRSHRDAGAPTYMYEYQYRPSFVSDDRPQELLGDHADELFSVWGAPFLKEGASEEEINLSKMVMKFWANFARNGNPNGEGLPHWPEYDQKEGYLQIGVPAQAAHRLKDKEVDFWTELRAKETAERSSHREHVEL
# [5] = biological target: T2, Liver carboxylesterase 1 (Homo sapiens, UniProt P23141); test: Drug metabolism assessed as human CES1-mediated compound hydrolysis after 6 hrs; format: ADME
# T2 sequence (P23141 whole entry): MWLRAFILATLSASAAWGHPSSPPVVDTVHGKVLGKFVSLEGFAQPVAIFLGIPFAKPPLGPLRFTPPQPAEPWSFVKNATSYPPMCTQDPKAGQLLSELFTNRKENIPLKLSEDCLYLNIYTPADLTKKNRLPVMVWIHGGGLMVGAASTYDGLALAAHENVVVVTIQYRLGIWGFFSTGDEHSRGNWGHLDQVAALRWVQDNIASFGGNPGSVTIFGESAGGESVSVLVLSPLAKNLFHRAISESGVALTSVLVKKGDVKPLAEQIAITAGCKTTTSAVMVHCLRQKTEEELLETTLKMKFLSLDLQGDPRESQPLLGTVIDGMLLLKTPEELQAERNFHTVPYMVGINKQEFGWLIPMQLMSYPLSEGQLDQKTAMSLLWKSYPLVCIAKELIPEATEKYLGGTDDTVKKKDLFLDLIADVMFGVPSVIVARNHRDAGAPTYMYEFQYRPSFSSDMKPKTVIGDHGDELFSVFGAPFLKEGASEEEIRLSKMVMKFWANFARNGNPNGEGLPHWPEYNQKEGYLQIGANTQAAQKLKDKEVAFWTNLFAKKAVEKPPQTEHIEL
# [6] = Half life in rat liver microsomes at 1 uM up to 120 mins by LC-MS/MS analysis; format: ADME, microsome
# Procedure, shortened: (§3)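 Run under non-oxidative conditions, in duplicate at 37 °C: 1 µM test compound (1% methanol) with 1 mg/mL rat liver or rat intestinal microsomal protein. Samples taken at 0, 15, 30, 60 and 120 min and quenched with 4 volumes of cold methanol or acetonitrile containing 200 nM internal standard. Triplicate controls used denatured microsomes. LC-MS/MS gave % remaining versus T0; t1/2 = −0.693/k.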
# [7] = Half life in rat intestinal microsomes at 1 uM up to 120 mins by LC-MS/MS analysis; format: ADME, Intestine, Microsome; procedure, shortened: as §3
# [8] = system: Plasma; test: Stability in rat plasma at 10 uM up to 360 mins in presence of DTNB by LC-MS/MS analysis; format: ADME, cell-free; conditions: 6 h; procedure, shortened: as §2
# [9] = Half life in human liver microsomes at 10 uM up to 120 mins by LC-MS/MS analysis; format: ADME, microsome
Compound,half-life at 10 µM [1] [h],half-life at 10 µM [2] [h],Stability [3],also measured
CC(Cc1ccccc1)(C(=O)NO)C(=O)NCc1ccccc1 (centres undefined),> 6,1.5,Unstable,–
O=C(NO)C(Cc1ccccc1)C(=O)NCc1ccccc1 (centres undefined),> 6,0.8,Unstable,Drug metabolism [4]: Metabolite_Detected; Drug metabolism [5]: Metabolite_Detected
O=C(CCCC1CCCCC1)NO,> 6,0.05,–,Drug metabolism [4]: Metabolite_Detected; Drug metabolism [5]: Metabolite_Detected
O=C(NO)C(Cc1ccccc1)C(=O)NCc1ccncc1 (centres undefined),> 6,3.3,Unstable,–
O=C(NO)C(Cc1ccccc1)C(=O)NCc1ccc(F)cc1 (centres undefined),–,–,Unstable,–
O=C(CC12CC3CC(CC(C3)C1)C2)NO,> 6,> 6,–,–
O=C(NO)[C@H](Cc1ccccc1)NS(=O)(=O)c1ccccc1,> 6,0.1,Unstable,–
O=C(CC1CCCCC1)NO,> 6,> 6,–,–
O=C(NO)C(Cc1ccncc1)C(=O)NCc1ccccc1 (centres undefined),> 6,4.5,Unstable,–
CC(C)(C(=O)NO)C(=O)NCc1ccccc1,> 6,> 6,–,–
O=C(NO)C(CCc1ccccc1)Cc1ccccc1 (centres undefined),> 6,> 6,–,–
CC(C)[C@H](C(=O)NO)N(Cc1ccccc1)S(=O)(=O)c1ccccc1,> 6,> 6,–,–
O=C(N[C@@H](CO)C(=O)NO)c1ccc(-c2ccccc2)cc1,> 6,> 6,–,–
CS(=O)(=O)C(CCc1ccccc1)(Cc1ccccc1)C(=O)NO (centres undefined),> 6,> 6,–,–
CC(CCc1ccccc1)(C(=O)NO)S(=O)(=O)c1ccccc1 (centres undefined),> 6,> 6,–,–
O=C(CCC12CC3CC(CC(C3)C1)C2)NO,> 6,0.5,–,Stability [8]: Unstable
O=C(NO)C1(C(=O)NCc2ccccc2)CC1,> 6,> 6,–,–
O=C(CCC1CCCCC1)NO,> 6,0.06,–,Drug metabolism [4]: Metabolite_Detected; Drug metabolism [5]: Metabolite_Detected
O=C(NO)C1(NS(=O)(=O)c2ccccc2)CCOCC1,> 6,> 6,–,–
O=C(NO)C(Cc1ccc2ccccc2c1)C(=O)NCc1ccccc1 (centres undefined),> 6,0.1,Unstable,Drug metabolism [4]: Metabolite_Detected; Drug metabolism [5]: Metabolite_Detected
O=C(NCC(C(=O)NO)N1CCCCC1)c1ccccc1 (centres undefined),> 6,0.4,Unstable,–
O=C(NO)[C@@H](Cc1ccccc1)N(Cc1ccccc1)S(=O)(=O)c1ccccc1,> 6,> 6,–,–
O=C(NO)[C@H](Cc1ccccc1)NCc1ccccc1,> 6,1.8,Unstable,–
O=C(NO)C(CCc1ccccc1)S(=O)(=O)c1ccccc1 (centres undefined),> 6,> 6,–,–
CC(Cc1ccccc1)(C(=O)NO)C(=O)NCc1ccc(F)cc1 (centres undefined),–,–,Unstable,–
CC(=O)Oc1cc2c(s1)CCN(C(C(=O)C1CC1)c1ccccc1F)C2 (centres undefined) [PRASUGREL],–,–,–,half-life at 1 µM [7]: 0.0167 h
CCOC(=O)[C@H](CCc1ccccc1)N[C@@H](C)C(=O)N1[C@H](C(=O)O)C[C@H]2CCCC[C@@H]21 [TRANDOLAPRIL],–,–,–,half-life at 1 µM [6]: 0.117 h; half-life at 10 µM [9]: 0.333 h

# Second part, led by results:
half-life at 10 µM [1] [h],half-life at 10 µM [2] [h],Stability [3],Compound,also measured
> 6,0.7,Unstable,O=C(NO)C1Cc2ccccc2CN1S(=O)(=O)c1ccccc1 (centres undefined),–
–,–,Unstable,O=C(CCc1ccccc1)NO,half-life at 1 µM [6]: 0.25 h; half-life at 1 µM [7]: > 6 h; Drug metabolism [4]: Metabolite_Detected; Drug metabolism [5]: Metabolite_Detected
> 6,> 6,–,CC(CCc1ccccc1)C(=O)NO (centres undefined),–
> 6,0.9 to 0.93,Unstable,O=C(CCCCc1ccccc1)NO,–
> 6,> 6,–,O=C(CC(=O)NCc1ccccc1)NO,–
> 6,> 6,–,O=C(/C=C/c1ccc(S(=O)(=O)Nc2ccccc2)cc1)NO,–
> 6,> 6,–,O=C(CC(=O)NCc1ccc(F)cc1)NO,–
> 6,> 6,–,O=C(C=C(c1ccccc1)c1ccccc1)NO,Drug metabolism [4]: Metabolite_Detected; Drug metabolism [5]: Metabolite_Detected
> 6,4.5,Unstable,O=C(CCCCCc1ccccc1)NO,–
2.4,0.43,–,O=C(CCC(=O)Nc1ccccc1)NO,Drug metabolism [4]: Metabolite_Detected; Drug metabolism [5]: Metabolite_Detected
> 6,2.5,Unstable,O=C(CCNC(=O)c1ccccc1)NO,–
> 6,> 6,–,O=C(NO)C1CCN(C(=O)c2ccccc2)C1 (centres undefined),–
> 6,> 6,–,O=C(CC(=O)Nc1ccccc1)NO,–
> 6,> 6,–,CC(C(=O)NO)C(=O)NCc1ccccc1 (centres undefined),–
> 6,2.1,Unstable,O=C(CCNCc1ccccc1)NO,–
> 6,0.29,Unstable,O=C(CNC(=O)Cc1ccccc1)NO,–
> 6,> 6,–,C[C@H](NCc1ccccc1)C(=O)NO,–
> 6,0.58,Unstable,O=C(CNC(=O)c1ccccc1)NO,–
> 6,0.5,Unstable,O=C(CNCCc1ccccc1)NO,–
> 6,3.6,Unstable,O=C(CNCc1ccccc1)NO,–
> 6,> 6,–,O=C(/C=C/c1ccc(-c2ccccc2)cc1)NO,–
> 6,> 6,–,CC(C(=O)NO)C(=O)NCc1ccc(F)cc1 (centres undefined),–
> 6,> 6,–,O=C(CCCCCCc1ccccc1)NO,–
> 6,> 6,–,O=C(/C=C/c1ccc(Cl)cc1Cl)NO [CINNAMIC ACID HYDROXAMATE],–
> 6,> 6,–,CCCCc1nc2cc(/C=C/C(=O)NO)ccc2n1CCN(CC)CC [PRACINOSTAT],–
